Assay results from different studies.
Protocols differ between the studies behind these lines.
Target: Mitogen-activated protein kinase kinase kinase kinase 4 (MAP4K4, Homo sapiens, UniProt O95819)

| Compound | test | conditions | measurement | result |
| --- | --- | --- | --- | --- |
| Nc1nc(Nc2ccc(S(N)(=O)=O)cc2)nn1C(=O)c1c(F)cccc1F | cell-free assay | 0.5 µM | remaining signal | 83.8% |
| COc1cc2ncnc(Nc3ccc(Oc4ccccc4)c(C)c3C)c2cc1OC | enzyme activity, inhibitor | 1 µM | inhibition | -3% |
| O=C1Nc2ccc(Cl)cc2C1=Cc1cc(Cl)c(O)c(Cl)c1 | cell-free assay | 0.5 µM | remaining signal | 4.48% |
| CO[C@@H](C)c1c(Nc2ccc([C@H](N(C)C(=O)C3CCS(=O)(=O)CC3)C(F)(F)F)cc2)cnc2cc(Cl)nn12 | cell-free assay, competition with immobilised ligand | 1 µM | remaining binding | 100% |
| COc1cc(Cl)c(C(=O)N[C@@H](CN[C@H]2CC[C@@H](N)CC2)Cc2ccc(C#N)cc2)cc1-c1ccc(CN[C@H](C)c2ccc(C)cc2)o1 | enzyme activity, inhibitor | 1 µM | remaining activity | 96% |
| CC/C(=N\NC(=O)NCc1cccc(O)c1)c1ccc(O)c(C)c1O | enzyme activity, inhibitor | 0.1 µM | inhibition | 3.8% |
| N#CCCc1ccc2c(c1)-c1[nH]c3ccc([N+](=O)[O-])cc3c1CC(=O)N2 | cell-free assay | 0.5 µM | remaining signal | 6.82% |
| Cc1nc(C2CCN(C(=O)c3ccc(OC(F)(F)F)cc3N)CC2)c2ncc(N3CCN(C)CC3)cc2n1 | cell-free assay, competition with immobilised ligand | 1 µM | remaining binding | 100% |
| O=C(Nc1cnn(-c2csc(C(=O)NC3COC3)c2)c1)Nc1c(F)cccc1Cl | enzyme activity, inhibitor | 5 µM | remaining activity | 90.4% |
| CC(C)(C)c1nc(-c2cccc(NS(=O)(=O)c3c(F)cccc3F)c2F)c(-c2ccnc(N)n2)s1 | enzyme activity, inhibitor, radiometric | 1 µM | remaining activity | 95% |
| CC(C)(O)[C@H]1CC[C@H](Nc2ccc3ncc(-c4cccc(C(F)(F)F)c4)n3n2)CC1 | enzyme activity, inhibitor | 1 µM | remaining activity | 90.6% |
| Cc1ccc(C(=O)NCc2ccsc2)cc1C#Cc1cn(C(C)C)c2ncnc(N)c12 | enzyme activity, inhibitor | 1 µM | activity vs control | 146% |
| CCCCN(CCCC)C(=O)CN1C[C@@H](c2cc(OC)c3c(c2)OCO3)[C@H](C(=O)O)[C@H]1CC(C)(C)CCC | cell-free assay, competition with immobilised ligand | 1 µM | remaining binding | 88.9% |
| O=C1NC(=O)c2cc(Nc3ccc(F)cc3)c(Nc3ccc(F)cc3)cc21 | cell-free assay | 0.5 µM | remaining signal | 91.2% |
| CC(C)CC(=O)N1CCc2nc(-c3ccc(Br)cc3)nc(N(C)Cc3ccccc3)c2C1 | cell-free assay, competition with immobilised ligand | 0.1 µM | remaining binding | 84% |
| CS(=O)(=O)CCNCc1ccc(-c2ccc3ncnc(Nc4ccc(OCc5cccc(F)c5)c(Cl)c4)c3c2)o1 | cell-free assay | 0.5 µM | remaining signal | 111% |
| Cc1sc(C(=O)NC2COC2)cc1-n1cc(NC(=O)Nc2c(F)cccc2Cl)cn1 | enzyme activity, inhibitor | 10 µM | remaining activity | 93.4% |
| O=C(O)c1cc(-c2ccc(C3CCNCC3)cc2)c2ccc(-c3ccc(C(F)(F)F)cc3)cc2c1 | cell-free assay, competition with immobilised ligand | 1 µM | remaining binding | 87% |
